The values below come from ChEMBL document CHEMBL5614410, “Design, Synthesis, and Evaluation of p53Y220C Acetylation Targeting Chimeras (AceTACs)” (J Med Chem, 2024).

The structures appear in SMILES notation.

This assay relates to Cellular tumor antigen p53 (Homo sapiens), P04637 [Y220C]. The experiment in a line: Stabilization of p53Y220C mutant (unknown origin) expressed in human NCI-H1299 cells assessed as increase in melting temperature incubated for 1 hr by CETSA analysis. The format is cell-based. In short, it runs like this:
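CETSA: NCI-H1299 (p53Y220C) stable cells were treated with DMSO or 100 μM for 1 h, then heated from 32 to 50 °C. Soluble p53 was detected by Western blot. Results are representative of at least two independent experiments.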

What is called ΔTm is the change in melting temperature against a reference sample. In the case of `C=C(C)C(=O)n1cc(C)c2c(-c3ccc4c(c3)CCN(C)C4)cncc21`, the ΔTm worked out at 8.3 °C.
